molecular target: T1, UniProt Q8VH21; conditions: stereoisomer not certain
T1 sequence (whole entry): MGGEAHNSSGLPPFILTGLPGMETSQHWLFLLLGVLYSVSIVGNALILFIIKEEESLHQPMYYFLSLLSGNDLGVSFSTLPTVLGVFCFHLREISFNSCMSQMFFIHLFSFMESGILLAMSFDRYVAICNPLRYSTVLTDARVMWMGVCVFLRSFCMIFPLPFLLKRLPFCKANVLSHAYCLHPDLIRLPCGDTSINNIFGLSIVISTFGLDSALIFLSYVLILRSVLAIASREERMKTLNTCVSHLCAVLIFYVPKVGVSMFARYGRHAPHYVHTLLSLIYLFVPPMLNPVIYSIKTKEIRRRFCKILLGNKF
Summary of the method: (§1)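 Whether a receptor–molecule pair is responsive (active) rests on the original authors' judgment that its measured signal was statistically different from baseline. Pairs without that judgment are non-responsive (inactive). Sources used varied assay methods, commonly transient luciferase assays in mammalian cell lines.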
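Further: active if original authors judged signal statistically different from baseline.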

Odorant receptor agonist call, active:
CCCCC(=O)O

Odorant receptor agonist call, inactive:
CCCCCCCCC(=O)O
CCCCCCCO
c1ccccc1
CCCCCOC(=O)CCCCC
CCCCCC1=C(C)CCC1=O
CC(C)=CCCC(C)=CCO
O=C(c1ccccc1)c1ccccc1
CC(=O)Oc1ccccc1
COc1cc(C(=O)O)ccc1O
CC12CCC(CC1=O)C2(C)C (configuration not stated)
CCCCCCCCCC(=O)[O-].[H+]
CCCCCCC(C)=O
C=CCOC(=O)CCCCCC
CCCCC(=O)CC
CCCC(=O)C(C)=O
CCCCCCCCCCO
O=C1CCOc2ccccc21
CC(C)=CCCC(C)CCO (configuration not stated)
CCCCCCCCS
CCC(=O)O
CC(=O)OCC=C(C)C
CCCCC(C)=O
CCCCCC(=O)CC
CCC(=O)C(=O)CC
O=C1Cc2ccccc2O1
CCOC(=O)C(C)C
CCCCCCO
CCCCCC=O
CCCCCCCCCS
CCCCCCCCO
CC(=O)OCc1ccccc1
CCCCOC=O
CCCCCCCCCO
CCCCCCOC(C)=O
CCCCCCCC(C)=O

molecular target: T2, UniProt Q920P1; conditions: stereoisomer not certain
T2 sequence (whole entry): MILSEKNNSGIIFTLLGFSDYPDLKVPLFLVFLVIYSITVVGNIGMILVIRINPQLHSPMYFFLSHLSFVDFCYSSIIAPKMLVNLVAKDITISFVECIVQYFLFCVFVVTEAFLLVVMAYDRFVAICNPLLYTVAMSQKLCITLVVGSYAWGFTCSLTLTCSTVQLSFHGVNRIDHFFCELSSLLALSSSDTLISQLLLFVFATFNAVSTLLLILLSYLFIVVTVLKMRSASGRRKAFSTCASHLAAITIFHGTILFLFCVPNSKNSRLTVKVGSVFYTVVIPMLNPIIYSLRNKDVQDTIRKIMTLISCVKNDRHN
Summary of the method: as §1

Odorant receptor agonist call, inactive:
c1ccccc1
CC(C)=CCCC(C)=CCO
COc1cc(C(=O)O)ccc1O

molecular target: T3, UniProt Q920P2; conditions: stereoisomer not certain
T3 sequence (whole entry): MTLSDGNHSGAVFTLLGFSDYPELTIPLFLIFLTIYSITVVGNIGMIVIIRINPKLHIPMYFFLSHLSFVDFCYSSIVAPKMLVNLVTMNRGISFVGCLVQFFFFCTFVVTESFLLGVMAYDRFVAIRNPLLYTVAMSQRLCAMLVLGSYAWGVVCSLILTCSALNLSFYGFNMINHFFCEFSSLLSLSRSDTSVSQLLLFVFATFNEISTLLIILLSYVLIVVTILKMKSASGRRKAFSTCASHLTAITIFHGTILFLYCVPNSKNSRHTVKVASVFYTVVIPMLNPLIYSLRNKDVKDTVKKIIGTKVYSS
Summary of the method: as §1

Odorant receptor agonist call, inactive:
c1ccccc1
CC(C)=CCCC(C)=CCO
COc1cc(C(=O)O)ccc1O

molecular target: T4, UniProt Q924H8; conditions: stereoisomer not certain
T4 sequence (whole entry): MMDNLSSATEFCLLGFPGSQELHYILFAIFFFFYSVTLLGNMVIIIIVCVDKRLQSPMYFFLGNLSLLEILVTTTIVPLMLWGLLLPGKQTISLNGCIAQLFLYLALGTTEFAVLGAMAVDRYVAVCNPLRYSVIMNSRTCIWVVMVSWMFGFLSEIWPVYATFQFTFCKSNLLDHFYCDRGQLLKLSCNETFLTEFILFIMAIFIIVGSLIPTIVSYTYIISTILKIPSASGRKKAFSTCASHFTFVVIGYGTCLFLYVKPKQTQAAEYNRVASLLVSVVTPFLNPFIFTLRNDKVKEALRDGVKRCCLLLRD
Summary of the method: as §1

Odorant receptor agonist call, active:
CCCCCCCCCS

Odorant receptor agonist call, inactive:
CCCCCCCCC(=O)O
CCCCCCCO
c1ccccc1
CCCCCOC(=O)CCCCC
CCCCCC1=C(C)CCC1=O
CC(C)=CCCC(C)=CCO
O=C(c1ccccc1)c1ccccc1
CC(=O)Oc1ccccc1
COc1cc(C(=O)O)ccc1O
CC12CCC(CC1=O)C2(C)C (configuration not stated)
CCCCCCCCCC(=O)[O-].[H+]
CCCCCCC(C)=O
C=CCOC(=O)CCCCCC
CCCCC(=O)CC
CCCC(=O)C(C)=O
CCCCCCCCCCO
O=C1CCOc2ccccc21
CC(C)=CCCC(C)CCO (configuration not stated)
CCCCC(=O)O
CCCCCCCCS
CCC(=O)O
CC(=O)OCC=C(C)C
CCCCC(C)=O
CCCCCC(=O)CC
CCC(=O)C(=O)CC
O=C1Cc2ccccc2O1
CCOC(=O)C(C)C
CCCCCCO
CCCCCC=O
CCCCCCCCO
CC(=O)OCc1ccccc1
CCCCOC=O
CCCCCCCCCO
CCCCCCOC(C)=O
CCCCCCCC(C)=O

molecular target: T5, UniProt Q924X8; conditions: stereoisomer not certain
T5 sequence (whole entry): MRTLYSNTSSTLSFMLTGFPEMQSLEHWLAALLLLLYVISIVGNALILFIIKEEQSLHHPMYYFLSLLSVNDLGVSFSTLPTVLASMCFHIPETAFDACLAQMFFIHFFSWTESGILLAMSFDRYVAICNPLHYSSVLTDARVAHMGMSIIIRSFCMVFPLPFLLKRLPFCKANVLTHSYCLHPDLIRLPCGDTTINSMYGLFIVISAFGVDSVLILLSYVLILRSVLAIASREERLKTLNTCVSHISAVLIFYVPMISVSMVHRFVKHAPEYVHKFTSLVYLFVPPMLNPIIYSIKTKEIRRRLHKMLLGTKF
Summary of the method: as §1

Odorant receptor agonist call, inactive:
CCCCCCCCC(=O)O
CCCCCCCO
CCCCC(=O)O
CCCCCCO
CCCCCCCCO
CCCCCCCCCO

molecular target: T6, UniProt Q99NH4; conditions: stereoisomer not certain
T6 sequence (whole entry): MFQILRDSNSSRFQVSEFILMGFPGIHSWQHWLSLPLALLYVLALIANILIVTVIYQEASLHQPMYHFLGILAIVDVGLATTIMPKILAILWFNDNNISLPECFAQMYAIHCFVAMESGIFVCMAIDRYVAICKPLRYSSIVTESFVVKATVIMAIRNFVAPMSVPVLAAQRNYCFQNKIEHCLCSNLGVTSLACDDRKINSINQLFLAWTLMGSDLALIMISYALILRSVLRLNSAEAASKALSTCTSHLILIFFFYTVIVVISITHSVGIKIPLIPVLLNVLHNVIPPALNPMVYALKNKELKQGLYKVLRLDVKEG
Summary of the method: as §1

Odorant receptor agonist call, active:
CCCCCCCCC(=O)O

Odorant receptor agonist call, inactive:
CCCCCCCO
CCCCCCCCCC(=O)[O-].[H+]
CCCCCCCCCCO
CCCCC(=O)O
CCCCCCO
CCCCCC=O

molecular target: T7, UniProt Q9EPN9; conditions: stereoisomer not certain
T7 sequence (whole entry): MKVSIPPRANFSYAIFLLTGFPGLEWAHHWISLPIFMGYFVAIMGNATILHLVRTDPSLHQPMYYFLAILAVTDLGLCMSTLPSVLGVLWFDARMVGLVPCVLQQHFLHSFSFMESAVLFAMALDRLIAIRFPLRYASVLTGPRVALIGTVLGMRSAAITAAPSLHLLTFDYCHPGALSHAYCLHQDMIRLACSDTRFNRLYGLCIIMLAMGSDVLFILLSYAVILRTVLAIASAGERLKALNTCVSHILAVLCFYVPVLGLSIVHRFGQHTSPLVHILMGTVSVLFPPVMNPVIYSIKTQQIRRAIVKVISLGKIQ
Summary of the method: as §1

Odorant receptor agonist call, inactive:
CCCCCCCCC(=O)O
CCCCCCCO
c1ccccc1
CCCCCOC(=O)CCCCC
CCCCCC1=C(C)CCC1=O
CC(C)=CCCC(C)=CCO
O=C(c1ccccc1)c1ccccc1
CC(=O)Oc1ccccc1
COc1cc(C(=O)O)ccc1O
CC12CCC(CC1=O)C2(C)C (configuration not stated)
CCCCCCCCCC(=O)[O-].[H+]
CCCCCCC(C)=O
C=CCOC(=O)CCCCCC
CCCCC(=O)CC
CCCC(=O)C(C)=O
CCCCCCCCCCO
O=C1CCOc2ccccc21
CC(C)=CCCC(C)CCO (configuration not stated)
CCCCC(=O)O
CCCCCCCCS
CCC(=O)O
CC(=O)OCC=C(C)C
CCCCC(C)=O
CCCCCC(=O)CC
CCC(=O)C(=O)CC
O=C1Cc2ccccc2O1
CCOC(=O)C(C)C
CCCCCCO
CCCCCC=O
CCCCCCCCCS
CCCCCCCCO
CC(=O)OCc1ccccc1
CCCCOC=O
CCCCCCCCCO
CCCCCCOC(C)=O
CCCCCCCC(C)=O
